Experimental data of several laboratories.
Target: Tyrosine-protein kinase HCK (HCK, Homo sapiens, UniProt P08631)

Compound	effect on	technique	concentration	remaining binding [%]
C[C@H]1CCN(c2nccc(-c3cnn4ncccc34)n2)C1	binding		1 µM	95
FC(F)(F)Oc1cccc(-c2cnc3ccc(-c4ccncc4)nn23)c1	cell-free assay	competition with immobilised ligand	5 µM	71
O=C1NC(c2ccccn2)Sc2ccccc21 (stereo not drawn)	cell-free assay	competition with immobilised ligand	1 µM	90
N[C@H]1CCN(c2nccc(-c3cnn4ncccc34)n2)C1	binding		1 µM	98
COc1cnc(Nc2cccc(S(N)(=O)=O)c2)nc1N1CCN(c2ccccc2)CC1	binding	competition with immobilised ligand	1 µM	100
Cc1cnn2ncc(-c3ccnc(N(C)C)n3)c2c1	binding		1 µM	100
CCN1CCN(Cc2ccc(C(=O)Nc3ccc(C)c(Oc4ccc5c(c4)CC(=O)N5)c3)cc2C(F)(F)F)CC1	binding	competition with immobilised ligand	1 µM	80
c1cncc(-c2cccc(Nc3nccc(NC4CCCCC4)n3)c2)c1	binding	competition with immobilised ligand	10 µM	3.1
O=C(c1ccc(Nc2nccc(-c3cc4ccccc4s3)n2)cc1)N1CCC(N2CCCC2)CC1	binding	competition with immobilised ligand	1 µM	100
CNC(=O)[C@@H]1CC[C@@H](n2c(-c3ccc4cnccc4c3)nc3ccc(C(=O)NCc4cccc(C(N)=O)c4)cc32)C1	binding	competition with immobilised ligand	1 µM	93
O=C(Nc1cnc(Oc2ccc(F)cc2)nc1)N1CCc2ncccc2[C@@H]1c1ccc(F)cc1	cell-free assay	competition with immobilised ligand	1 µM	96
O=C(NCCCN1CCOCC1)c1ccc(Nc2ncc(Cl)c(-c3ccc(Cl)s3)n2)cc1	binding	competition with immobilised ligand	1 µM	100
CN(C)c1ncc(F)c(-c2cnn3ncccc23)n1	binding		1 µM	46
CCOCCn1cc(C(=O)Nc2ccc(-n3nc(-c4cccnc4)cc3C(F)(F)F)cn2)ccc1=O	cell-free assay	competition with immobilised ligand	1 µM	93
O=C(Nc1c[nH]nc1C(=O)NC1CCNCC1)c1cc(F)cc(F)c1	binding	competition with immobilised ligand	1 µM	100
CS(=O)(=O)c1cc(C2(NC(=O)c3cncc4c3cnn4-c3ccc(F)cc3)CC2)ccn1	cell-free assay	competition with immobilised ligand	1 µM	100
O=C(NCCCN1CCOCC1)c1ccc(Nc2nccc(-c3cc4ccccc4s3)n2)cc1	binding	competition with immobilised ligand	1 µM	95
CO[C@@H](C)c1c(Nc2ccc([C@H](N(C)C(=O)C3CCS(=O)(=O)CC3)C(F)(F)F)cc2)cnc2cc(Cl)nn12	cell-free assay	competition with immobilised ligand	1 µM	100
CN(CCCC(F)(F)F)c1nccc(-c2cnn3ncccc23)n1	binding		1 µM	99
COc1ccc2c(O[C@@H]3C[C@H]4C(=O)N[C@]5(C(=O)O)CC5/C=C\CCCCC[C@H](NC(=O)OC5CCCC5)C(=O)N4C3)cc(-c3csc(NC(=O)C(C)C)n3)nc2c1C (stereo partly drawn)	cell-free assay	competition with immobilised ligand	1 µM	100
c1cnn2ncc(-c3ccnc(N4CCC45COC5)n3)c2c1	binding		1 µM	90
